Source: ChEMBL document CHEMBL2385045, “Discovery of novel 4-(2-fluorophenoxy)quinoline derivatives bearing 4-oxo-1,4-dihydrocinnoline-3-carboxamide moiety as c-Met kinase inhibitors” (Bioorg Med Chem, 2013)

Columns and labels:
[1] = target: Hepatocyte growth factor receptor (Homo sapiens, UniProt P08581); assay: Inhibition of c-Met (unknown origin) using poly (Glu, Tyr) 4:1 as substrate after 30 mins by HTRF assay
[2] = target: Epidermal growth factor receptor (Homo sapiens, UniProt P00533); assay: Inhibition of EGFR (unknown origin) using poly (Glu, Tyr) 4:1 as substrate after 30 mins by HTRF assay
Chain of Epidermal growth factor receptor (P00533 whole entry): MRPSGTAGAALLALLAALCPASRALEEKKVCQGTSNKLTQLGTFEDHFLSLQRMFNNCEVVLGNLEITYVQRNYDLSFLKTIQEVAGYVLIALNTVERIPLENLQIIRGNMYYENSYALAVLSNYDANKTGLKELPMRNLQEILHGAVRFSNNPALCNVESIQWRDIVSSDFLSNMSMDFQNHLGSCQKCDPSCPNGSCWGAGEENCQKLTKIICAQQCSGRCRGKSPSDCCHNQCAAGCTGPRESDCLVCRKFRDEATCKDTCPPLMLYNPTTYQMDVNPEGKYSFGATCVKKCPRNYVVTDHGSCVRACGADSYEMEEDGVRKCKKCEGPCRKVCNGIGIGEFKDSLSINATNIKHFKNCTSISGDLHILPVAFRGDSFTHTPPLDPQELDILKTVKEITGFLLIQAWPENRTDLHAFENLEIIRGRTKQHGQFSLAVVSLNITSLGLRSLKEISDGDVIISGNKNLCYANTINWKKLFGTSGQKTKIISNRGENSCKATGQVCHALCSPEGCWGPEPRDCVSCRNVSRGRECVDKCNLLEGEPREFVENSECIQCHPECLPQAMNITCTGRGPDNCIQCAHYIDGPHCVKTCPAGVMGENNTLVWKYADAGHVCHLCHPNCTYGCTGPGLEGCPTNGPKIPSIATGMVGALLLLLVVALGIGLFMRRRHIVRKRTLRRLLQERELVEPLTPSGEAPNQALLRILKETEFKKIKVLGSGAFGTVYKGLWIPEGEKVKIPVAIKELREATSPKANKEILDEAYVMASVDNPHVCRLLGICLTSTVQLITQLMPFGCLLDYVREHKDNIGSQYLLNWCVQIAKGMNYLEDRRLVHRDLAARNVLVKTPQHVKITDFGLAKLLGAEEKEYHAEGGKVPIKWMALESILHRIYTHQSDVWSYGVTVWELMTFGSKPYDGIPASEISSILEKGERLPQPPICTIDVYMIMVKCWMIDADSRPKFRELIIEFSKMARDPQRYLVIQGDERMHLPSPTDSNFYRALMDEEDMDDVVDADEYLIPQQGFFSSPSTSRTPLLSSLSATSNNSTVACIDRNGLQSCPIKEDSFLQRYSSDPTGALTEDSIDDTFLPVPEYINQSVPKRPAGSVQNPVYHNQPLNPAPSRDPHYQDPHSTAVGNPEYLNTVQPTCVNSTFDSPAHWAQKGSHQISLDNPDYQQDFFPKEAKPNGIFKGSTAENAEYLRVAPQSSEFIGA
In short: (§1)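 HTRF kinase assay on plates precoated with 20 µg/mL poly(Glu,Tyr) 4:1. ATP (10 mM solution) in 50 mM HEPES pH 7.0 buffer with DTT, MgCl₂, MnCl₂ and 0.1% NaN₃. Compound in 1% DMSO; reaction started with purified kinase and run 30 min at 25 °C. Stopped with Streptavidin-XL665 plus TK antibody cryptate and read at 320/615. Inhibition relative to enzyme and no-enzyme controls; IC50 from the inhibition curves.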

[3] = target: T1, Receptor-type tyrosine-protein kinase FLT3 (Homo sapiens, UniProt P36888); assay: Inhibition of Flt-3 (unknown origin) using poly (Glu, Tyr) 4:1 as substrate after 30 mins by HTRF assay; in short: as §1
T1 sequence (P36888 whole entry): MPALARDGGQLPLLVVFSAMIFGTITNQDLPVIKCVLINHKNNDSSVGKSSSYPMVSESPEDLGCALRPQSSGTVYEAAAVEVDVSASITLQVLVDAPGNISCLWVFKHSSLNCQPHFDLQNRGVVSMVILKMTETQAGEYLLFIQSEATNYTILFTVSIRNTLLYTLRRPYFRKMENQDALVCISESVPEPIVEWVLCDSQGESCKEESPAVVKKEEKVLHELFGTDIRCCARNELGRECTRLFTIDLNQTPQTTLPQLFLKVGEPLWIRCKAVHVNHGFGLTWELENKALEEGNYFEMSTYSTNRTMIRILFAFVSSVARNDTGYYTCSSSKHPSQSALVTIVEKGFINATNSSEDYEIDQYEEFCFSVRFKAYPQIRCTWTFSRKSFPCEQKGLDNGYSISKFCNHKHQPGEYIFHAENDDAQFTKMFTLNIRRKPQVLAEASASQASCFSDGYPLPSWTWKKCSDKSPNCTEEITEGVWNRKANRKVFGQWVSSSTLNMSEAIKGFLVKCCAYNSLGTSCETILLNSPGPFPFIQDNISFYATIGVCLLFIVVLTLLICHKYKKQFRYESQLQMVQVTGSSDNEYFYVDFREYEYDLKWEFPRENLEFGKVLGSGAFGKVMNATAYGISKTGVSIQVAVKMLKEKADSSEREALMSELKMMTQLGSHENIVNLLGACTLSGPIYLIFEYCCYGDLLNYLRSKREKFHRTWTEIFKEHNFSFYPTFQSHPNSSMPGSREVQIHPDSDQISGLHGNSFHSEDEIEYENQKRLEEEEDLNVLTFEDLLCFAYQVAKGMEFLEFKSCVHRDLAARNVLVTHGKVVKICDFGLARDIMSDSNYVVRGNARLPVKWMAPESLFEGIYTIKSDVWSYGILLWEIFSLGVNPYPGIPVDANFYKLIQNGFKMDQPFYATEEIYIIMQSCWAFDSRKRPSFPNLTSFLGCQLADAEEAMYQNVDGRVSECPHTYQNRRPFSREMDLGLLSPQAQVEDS

HT-29 = assay: Cytotoxicity against c-Met-dependent human HT-29 cells assessed as growth inhibition after 72 hrs by MTT assay; conditions: HT-29, 72 h
[4] = Cytotoxicity against c-Met-dependent human U87MG cells assessed as growth inhibition after 72 hrs by MTT assay; format: functional, cell-based, U-87MG ATCC; conditions: U-87 MG
In short: (§2)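 Cells grown in MEM with 10% FBS. About 4×10³ cells/well were seeded and incubated 24 h at 37 °C, 5% CO₂, then exposed to compound for 72 h. MTT was added (terminal 5 µg/mL) for 4 h at 37 °C, and formazan was dissolved in DMSO. IC50 is the mean of three determinations.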

[5] = target: Mast/stem cell growth factor receptor Kit (Homo sapiens, UniProt P10721); assay: Inhibition of c-Kit (unknown origin) using poly (Glu, Tyr) 4:1 as substrate after 30 mins by HTRF assay; in short: as §1
Chain of Mast/stem cell growth factor receptor Kit (P10721 whole entry): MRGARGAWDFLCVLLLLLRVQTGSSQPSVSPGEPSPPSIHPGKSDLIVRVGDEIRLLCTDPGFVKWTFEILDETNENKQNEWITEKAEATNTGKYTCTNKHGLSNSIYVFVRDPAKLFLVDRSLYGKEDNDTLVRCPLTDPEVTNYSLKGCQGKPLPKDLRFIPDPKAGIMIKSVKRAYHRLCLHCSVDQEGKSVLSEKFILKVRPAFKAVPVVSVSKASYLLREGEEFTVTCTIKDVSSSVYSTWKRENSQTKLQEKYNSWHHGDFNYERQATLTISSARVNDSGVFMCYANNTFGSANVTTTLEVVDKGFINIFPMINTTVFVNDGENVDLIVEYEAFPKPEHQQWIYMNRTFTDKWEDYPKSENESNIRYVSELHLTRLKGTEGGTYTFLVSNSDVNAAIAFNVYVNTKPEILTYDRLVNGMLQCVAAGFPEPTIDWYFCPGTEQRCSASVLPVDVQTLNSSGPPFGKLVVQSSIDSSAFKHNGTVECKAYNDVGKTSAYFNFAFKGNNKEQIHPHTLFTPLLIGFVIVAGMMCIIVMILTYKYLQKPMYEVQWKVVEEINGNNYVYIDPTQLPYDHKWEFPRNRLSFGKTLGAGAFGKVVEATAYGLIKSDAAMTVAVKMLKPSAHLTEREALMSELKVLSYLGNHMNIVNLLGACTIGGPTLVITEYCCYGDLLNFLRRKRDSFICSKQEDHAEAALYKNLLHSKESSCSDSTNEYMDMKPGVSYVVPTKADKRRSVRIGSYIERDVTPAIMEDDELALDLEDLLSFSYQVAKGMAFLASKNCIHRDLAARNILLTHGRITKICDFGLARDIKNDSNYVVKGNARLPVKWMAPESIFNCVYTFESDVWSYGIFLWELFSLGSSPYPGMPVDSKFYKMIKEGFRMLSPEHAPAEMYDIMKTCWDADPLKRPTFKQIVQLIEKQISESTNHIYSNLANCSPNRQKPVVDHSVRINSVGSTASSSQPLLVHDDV

[6] = target: Vascular endothelial growth factor receptor 2 (Homo sapiens, UniProt P35968); assay: Inhibition of VEGFR-2 (unknown origin) using poly (Glu, Tyr) 4:1 as substrate after 30 mins by HTRF assay; in short: as §1
Chain of Vascular endothelial growth factor receptor 2 (P35968 whole entry): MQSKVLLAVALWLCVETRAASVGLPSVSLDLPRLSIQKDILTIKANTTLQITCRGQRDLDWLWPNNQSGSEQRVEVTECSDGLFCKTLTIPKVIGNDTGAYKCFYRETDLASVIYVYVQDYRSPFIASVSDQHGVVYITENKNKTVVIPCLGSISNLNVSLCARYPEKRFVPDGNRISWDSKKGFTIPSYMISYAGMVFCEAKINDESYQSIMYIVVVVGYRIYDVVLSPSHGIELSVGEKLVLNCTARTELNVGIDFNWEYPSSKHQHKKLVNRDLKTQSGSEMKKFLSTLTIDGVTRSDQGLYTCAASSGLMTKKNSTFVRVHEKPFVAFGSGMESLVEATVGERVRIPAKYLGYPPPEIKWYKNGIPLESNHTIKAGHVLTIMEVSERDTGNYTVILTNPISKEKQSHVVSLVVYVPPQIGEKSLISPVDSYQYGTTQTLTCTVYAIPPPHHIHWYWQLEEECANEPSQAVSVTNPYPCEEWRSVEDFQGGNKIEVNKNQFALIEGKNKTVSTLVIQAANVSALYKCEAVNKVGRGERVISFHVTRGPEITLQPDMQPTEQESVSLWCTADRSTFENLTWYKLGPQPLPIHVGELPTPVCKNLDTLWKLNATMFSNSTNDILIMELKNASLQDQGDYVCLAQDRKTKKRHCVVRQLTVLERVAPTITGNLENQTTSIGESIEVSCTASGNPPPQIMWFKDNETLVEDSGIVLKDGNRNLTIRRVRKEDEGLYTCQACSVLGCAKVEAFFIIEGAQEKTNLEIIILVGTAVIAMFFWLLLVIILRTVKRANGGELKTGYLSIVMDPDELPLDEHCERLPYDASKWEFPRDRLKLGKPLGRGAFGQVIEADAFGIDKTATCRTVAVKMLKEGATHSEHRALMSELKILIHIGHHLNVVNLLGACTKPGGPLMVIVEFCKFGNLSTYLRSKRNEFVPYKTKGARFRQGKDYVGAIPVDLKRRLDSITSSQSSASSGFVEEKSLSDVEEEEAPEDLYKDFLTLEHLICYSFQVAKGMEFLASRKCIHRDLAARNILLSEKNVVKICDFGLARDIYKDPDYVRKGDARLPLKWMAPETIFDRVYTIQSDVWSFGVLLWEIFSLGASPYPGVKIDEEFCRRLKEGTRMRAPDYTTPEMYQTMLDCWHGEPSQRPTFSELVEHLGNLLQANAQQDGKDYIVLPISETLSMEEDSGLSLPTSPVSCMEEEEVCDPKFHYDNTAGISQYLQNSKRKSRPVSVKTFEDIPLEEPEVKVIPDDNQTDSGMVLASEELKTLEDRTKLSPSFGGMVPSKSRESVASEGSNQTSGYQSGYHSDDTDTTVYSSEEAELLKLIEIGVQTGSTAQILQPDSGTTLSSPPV

A549 = assay: Cytotoxicity against c-Met-dependent human A549 cells assessed as growth inhibition after 72 hrs by MTT assay; conditions: A549, 72 h
[7] = target: Platelet-derived growth factor receptor alpha (Homo sapiens, UniProt P16234); assay: Inhibition of PDGFRalpha (unknown origin) using poly (Glu, Tyr) 4:1 as substrate after 30 mins by HTRF assay; in short: as §1
Chain of Platelet-derived growth factor receptor alpha (P16234 whole entry): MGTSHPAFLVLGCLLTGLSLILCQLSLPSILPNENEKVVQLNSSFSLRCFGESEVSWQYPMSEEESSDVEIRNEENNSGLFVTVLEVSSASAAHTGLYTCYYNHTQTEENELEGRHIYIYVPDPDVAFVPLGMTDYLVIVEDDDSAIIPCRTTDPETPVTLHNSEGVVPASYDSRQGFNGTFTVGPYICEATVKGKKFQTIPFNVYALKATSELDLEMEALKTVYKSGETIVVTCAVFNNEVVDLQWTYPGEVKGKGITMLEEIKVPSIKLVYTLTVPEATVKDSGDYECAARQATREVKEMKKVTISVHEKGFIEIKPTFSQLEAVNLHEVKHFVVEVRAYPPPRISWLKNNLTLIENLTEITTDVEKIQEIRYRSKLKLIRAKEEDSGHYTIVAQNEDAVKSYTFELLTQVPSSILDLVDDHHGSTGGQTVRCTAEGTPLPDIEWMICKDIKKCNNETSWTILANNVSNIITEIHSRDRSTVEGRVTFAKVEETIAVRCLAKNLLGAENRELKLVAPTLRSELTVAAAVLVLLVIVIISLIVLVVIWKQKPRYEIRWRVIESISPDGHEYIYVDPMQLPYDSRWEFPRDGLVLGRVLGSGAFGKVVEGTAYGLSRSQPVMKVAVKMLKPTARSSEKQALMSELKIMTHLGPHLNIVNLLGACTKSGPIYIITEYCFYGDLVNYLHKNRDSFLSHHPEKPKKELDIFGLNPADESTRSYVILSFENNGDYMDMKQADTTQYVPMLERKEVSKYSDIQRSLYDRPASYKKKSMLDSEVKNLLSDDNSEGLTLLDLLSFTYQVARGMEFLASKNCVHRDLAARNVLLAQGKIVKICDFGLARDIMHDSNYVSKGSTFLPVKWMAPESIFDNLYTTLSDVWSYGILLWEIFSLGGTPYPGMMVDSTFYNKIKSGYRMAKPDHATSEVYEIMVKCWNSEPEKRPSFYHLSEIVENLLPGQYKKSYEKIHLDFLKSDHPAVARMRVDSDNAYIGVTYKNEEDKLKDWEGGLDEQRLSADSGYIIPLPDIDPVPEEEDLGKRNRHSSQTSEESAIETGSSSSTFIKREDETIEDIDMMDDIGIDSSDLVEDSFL

[8] = Cytotoxicity against c-Met-independent human H460 cells assessed as growth inhibition after 72 hrs by MTT assay; conditions: NCI-H460, 72 h
SMMC-7721 = assay: Cytotoxicity against c-Met-dependent human SMMC7721 cells assessed as growth inhibition after 72 hrs by MTT assay; format: functional, cell-based; conditions: SMMC-7721, 72 h; in short: as §2
MKN-45 = assay: Cytotoxicity against c-Met-dependent human MKN45 cells assessed as growth inhibition after 72 hrs by MTT assay; conditions: MKN-45, 72 h

IC50 [1]: 0.59 nM
IC50 [2]: > 10000 nM
IC50 [3]: 8.5 nM
IC50 [5]: 3.9 nM
IC50 [6]: 15.4 nM
IC50 [7]: 27.3 nM
SMILES: COc1cc2c(Oc3ccc(NC(=O)c4nn(-c5ccccc5C(F)(F)F)c5ccccc5c4=O)cc3F)ccnc2cc1OCCCN1CCCC1
IC50 (HT-29): 110 nM
IC50 [4]: 350 nM
IC50 (A549): 35 nM
IC50 [8]: 55 nM
IC50 (SMMC-7721): 250 nM
IC50 (MKN-45): 22 nM
